Screens (PubChem)
The list is not random: actives were taken first. Their share in the collection is about 3.3%.
NRP1-CendR mod: NRP-1/CendR interaction modulation; O14786; FAM-RPARPAR peptide binding to NRP-1, fluorescence polarization; inhibition, % at 25 µM; actives 0.85% (n = 360,000); AID 602438;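 active = inhibition or corrected inhibition above about 18%, plus a signal ratio from 0.5 to 1.5, limit read from the data, passing the limit was not always enough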
sPLA2-III inh: Inhibits HGIII-sPLA2 liposome hydrolysis, primary screen; actives 0.56% (n = 370,000); inhibition, % at 12.2 µM; QFRET BODIPY PC-A2 liposome hydrolysis, fluorescence; Q9NZ20;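 active = inhibition above mean plus 3 SD of compounds lying within the high and low control bounds, cut at about 19% in these data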
HTR2A ag: activates the mouse 5-HT2A serotonin receptor. actives 0.66% (n = 360,000). AID 624169. P35363. CHO-K1 mHTR2A beta-arrestin complementation, luminescence; percent of 30 µM serotonin response. activation, % at 7.6 µM;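 active = activation above a run cutoff, the mean activation of all tested compounds plus 3 SD, cut at about 14% in these data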
Target sequence (P35363 whole entry, looked up): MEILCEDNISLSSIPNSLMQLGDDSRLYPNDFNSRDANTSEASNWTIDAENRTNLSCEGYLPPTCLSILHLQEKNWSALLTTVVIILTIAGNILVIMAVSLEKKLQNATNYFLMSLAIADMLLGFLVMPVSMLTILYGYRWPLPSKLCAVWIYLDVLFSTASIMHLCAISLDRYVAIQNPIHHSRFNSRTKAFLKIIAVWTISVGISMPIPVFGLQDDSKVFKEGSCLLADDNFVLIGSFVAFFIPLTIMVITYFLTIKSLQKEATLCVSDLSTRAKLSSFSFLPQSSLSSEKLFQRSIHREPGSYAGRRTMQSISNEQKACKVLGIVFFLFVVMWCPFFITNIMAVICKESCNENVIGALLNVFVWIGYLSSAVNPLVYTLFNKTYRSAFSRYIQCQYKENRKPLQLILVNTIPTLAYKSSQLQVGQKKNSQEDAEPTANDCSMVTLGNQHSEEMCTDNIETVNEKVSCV
M18AAP inhibitor: PfM18AAP enzyme inhibition; inhibition, % at 7.35 µM; recombinant PfM18AAP, H-Glu-NHMec fluorogenic cleavage; actives 1.2% (n = 290,000);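 active = inhibition above the campaign mean inhibition over all tested compounds plus 3 SD, cut at about 28% in these data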
Arr AP2 block: human beta-arrestin and AP2 interaction inhibition; FITC-arrestin peptide / GST-AP2 beads, flow cytometry; AP2 beta2 appendage carries R879A mutation; inhibition, % at 10 µM; actives 0.31% (n = 340,000); AID 504490;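 active = inhibition above a set limit, near 3 SD of compounds lacking own fluorescence, cut at about 54% in these data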
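Measured by: flow cytometry, FL1 (488/535 nm); Material: AP2 appendage R879A on GSH beads; Evaluation: percent response; Timing: pre-incubation 12 min, peptide binding 1 h, room temperature; Also added: 50 nM FITC-arrestin peptide; Medium: PBS with 0.05% Tween 20 and 0.1% BSA.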
Lipid droplet: modulators of hepatic lipid droplet formation | AML12 mouse hepatocytes, oleate lipid droplets, BODIPY imaging | inhibition, % at 6.5 µM | actives 0.4% (n = 240,000);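 active = lipid droplet intensity inhibited by at least 50%, with more than 500 cells counted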
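material = mouse AML12 hepatocyte cell line, fixed after treatment | also added = 100 µM oleic acid challenge | doses = compound at 6.5 µM only | schedule = overnight exposure | technique = Image-based BODIPY and DAPI two-channel analysis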
Each line names hits and unclear results; the compound was inactive in the other large screens.

O=C1CC(N2CCN(Cc3ccc4c(c3)OCO4)CC2)C(=O)N1c1cccc(Cl)c1 (stereo not drawn)	NRP1-CendR mod 37.1
Cc1ccc(C(=O)Nc2ccccc2C(=O)Nc2ccccn2)cc1Cl	NRP1-CendR mod 28
CCN(CC)C(=O)CSc1nc2cc3c(cc2c(=O)n1Cc1ccc2c(c1)OCO2)OCO3	none
COC(=O)/C=C/c1ccccc1S(=O)(=O)N(Cc1ccccc1)Cc1ccco1	NRP1-CendR mod 17 (no result: M18AAP inhibitor)
CCOc1cnn(Cc2ccccc2)c(=O)c1SCc1ccccc1	NRP1-CendR mod 28
Cc1ccc(-c2oc3ccccc3c(=O)c2OCC(=O)O)cc1	NRP1-CendR mod 19
O=C(CSc1nnc(-c2ccccc2)o1)NC1CCCC1	none (no result: M18AAP inhibitor, Lipid droplet)
O=C(O)c1sccc1Oc1ccc(NS(=O)(=O)c2ccccc2)cc1	none (no result: Lipid droplet)
CCOc1cc(CN2CCc3c([nH]c4ccccc34)C2)ccc1OC	none (no result: Lipid droplet)
O=C(Nc1ccc(F)c(Cl)c1)c1ccc2sc([C@H]3C[C@H](O)[C@@H](CO)O3)nc2c1	none (no result: M18AAP inhibitor, Arr AP2 block, Lipid droplet)
O=C(NC(=S)NC1CC1)c1cccnc1	none (no result: Lipid droplet)
O=C(O)/C=C\C(=O)Nc1ccc(N2CCN(c3ccc(Cl)cc3)CC2)cc1	none
CCCn1c(N)c(N(CCOC)C(=O)c2cc3c(s2)CCC(CC)C3)c(=O)[nH]c1=O (stereo not drawn)	none (no result: M18AAP inhibitor, Lipid droplet)
CC1(C)Oc2ccc(C(=O)NCCCN3CCCC3)cc2NC1=O	none (no result: NRP1-CendR mod, HTR2A ag, M18AAP inhibitor, Arr AP2 block, Lipid droplet)
O=C(CCl)Nc1nc(-c2ccco2)c(-c2ccco2)s1	M18AAP inhibitor 36
COC(=O)[C@]1(CNC(=O)NCCc2ccc(OC)c(OC)c2)CC(=O)N(C)[C@@H]1c1ccccc1	none (no result: NRP1-CendR mod, HTR2A ag, M18AAP inhibitor, Arr AP2 block, Lipid droplet)
c1ccc(Cn2cc(CSc3ccccc3)nn2)cc1	NRP1-CendR mod 28 (no result: M18AAP inhibitor)
C=CCN1C=C2C(=O)C(C)(OC(=O)c3cnc4ccccc4n3)C(=O)C=C2C=C1/C=C/COC (stereo not drawn)	NRP1-CendR mod 31.4 (no result: M18AAP inhibitor, Lipid droplet)
Cc1cccc(N2CCN(C(=O)c3ccnn3C)CC2)c1C	NRP1-CendR mod 25
COC(=O)[C@@]12C[C@@H](CC(=O)N3CCCC3)C(=O)N(Cc3ccco3)C1=CCC(C)(C)C2	none (no result: M18AAP inhibitor, Arr AP2 block, Lipid droplet)
COc1ccc(N2CSC3=C(C#N)C(c4cccc(OC)c4OC)CC(=O)N3C2)cc1 (stereo not drawn)	M18AAP inhibitor 28 (no result: Lipid droplet)
Cc1cc(NS(C)(=O)=O)c(=O)n(Cc2cccc(F)c2)c1	sPLA2-III inh 23 (no result: Lipid droplet)
COC/C=C/C1=CC2=CC(=O)C(C)(OC(=O)c3cnc4ccccc4n3)C(=O)C2=CN1C(CO)CO (stereo not drawn)	NRP1-CendR mod 37.1 (no result: M18AAP inhibitor)
COc1cc(/C=C2/SC(=O)N(Cc3ccccc3Cl)C2=O)ccc1OCc1ccncc1	NRP1-CendR mod 21 (no result: Lipid droplet)
CN(CC(=O)Nc1ccccc1Cl)C(=O)c1cc2c(s1)CCCCC2	none (no result: M18AAP inhibitor, Lipid droplet)
C/C(=N\NC(=O)c1nn(C)c(C)c1Br)c1ccc(NC(=O)c2ccoc2C)cc1	none
CCN1CCN(c2ccc(S(=O)(=O)N3CCCCC3)cc2NC(=O)c2cccc(Cl)c2)CC1	none (no result: M18AAP inhibitor, Lipid droplet)
COc1ccccc1CCn1cnc(-c2ccc(Br)cc2)c1CC(C)C	none (no result: NRP1-CendR mod, HTR2A ag, M18AAP inhibitor, Arr AP2 block, Lipid droplet)
O=C(Nc1cc(-c2nc3ccccc3s2)ccc1Cl)c1ccc2c(c1)OCO2	none (no result: Lipid droplet)
CCOC(=O)C1(Cc2ccccc2)NC(c2ccccc2F)C2C(=O)N(CC)C(=O)C21 (stereo not drawn)	NRP1-CendR mod 19.1 (no result: Lipid droplet)
Cc1ccc([N+](=O)[O-])cc1NC(=O)c1ccc2c(c1)OCO2	none
Nc1sc2c(c1C(=O)NC1CCS(=O)(=O)C1)CCCC2 (stereo not drawn)	HTR2A ag 22
O=C(CNC(=S)NC(=O)c1ccco1)c1ccccc1	M18AAP inhibitor 28.8 (no result: Lipid droplet)
CC(=O)N1CCN(S(=O)(=O)c2cccc(C(=O)NCCC3=CCCCC3)c2)CC1	none (no result: M18AAP inhibitor, Lipid droplet)
Cc1ccc(N2CCN(S(=O)(=O)N3CCCCC3)CC2)cc1C	NRP1-CendR mod 31
CCC(C)[C@H](NC(=O)Nc1cccc(Cl)c1)C(=O)O (stereo partly drawn)	NRP1-CendR mod 20
CC(C(=O)Nc1ccc([N+](=O)[O-])cc1Cl)N1CCN(S(=O)(=O)c2cccs2)CC1 (stereo not drawn)	none (no result: M18AAP inhibitor, Lipid droplet)
CN1CCN(C(c2ccc(Br)cc2)c2cc(Cl)c3cccnc3c2O)CC1 (stereo not drawn)	sPLA2-III inh 20.3
O=C(NC(=S)Nc1ccccc1N1CCCC1)c1ccc(F)cc1	none
CCCn1nc([N+](=O)[O-])c(C(C#N)c2nc3ccccc3s2)c(Cl)c1=O (stereo not drawn)	NRP1-CendR mod 34.4
Nc1ccn([C@@H]2O[C@H](C(=O)N[C@H]3c4ccccc4C[C@H]3O)[C@@H](O)[C@H]2O)c(=O)n1	none (no result: M18AAP inhibitor, Arr AP2 block, Lipid droplet)
O=C(NCCc1ccccc1Cl)[C@@H]1CCCN1C(=O)[C@H](Cc1cccnc1)NC(=O)N1CCOCC1	none (no result: NRP1-CendR mod, HTR2A ag, M18AAP inhibitor, Arr AP2 block, Lipid droplet)
COc1n[nH]c2nncnc12	NRP1-CendR mod 28.4 (no result: Lipid droplet)
CN(C)C(=O)c1ccc(NC(=O)c2cccc(S(=O)(=O)N3CCCc4ccccc43)c2)cc1	none (no result: M18AAP inhibitor, Lipid droplet)
CCN(CC)S(=O)(=O)c1cccc(NC(=O)CCNC(=O)c2ccc([N+](=O)[O-])cc2)c1	none
Cc1ncc([N+](=O)[O-])n1CCOC(=O)NC(NCc1ccccc1Cl)C(Cl)(Cl)Cl (stereo not drawn)	NRP1-CendR mod 38.0
O=C(O)c1ccccc1C(=O)O	none (no result: M18AAP inhibitor, Lipid droplet)
COc1ccc(NC2c3ccccc3C(=O)N2Cc2ccco2)cc1OC (stereo not drawn)	none
Cc1csc(NC(=O)CSc2nnc(-c3ccoc3C)n2CCc2ccccc2)n1	none (no result: Lipid droplet)
CCOC(=O)c1ccc(-n2c(N)c(C(=O)NCc3ccco3)sc2=S)cc1	none (no result: sPLA2-III inh, Lipid droplet)
Cc1ccc(C2CN(C)C3(C(=O)Nc4ccccc43)C23COc2ccccc2C3=O)cc1 (stereo not drawn)	NRP1-CendR mod 40.3 (no result: Lipid droplet)
O=C1C(=O)N(CCCN2CCOCC2)C(c2ccc([N+](=O)[O-])cc2)/C1=C(/O)c1ccc2c(c1)OCO2 (stereo not drawn)	M18AAP inhibitor 31
Nc1cccc2c(=O)c3ccccc3[nH]c12	M18AAP inhibitor 29.1
O=C(O)/C=C/C(=O)Nc1ccc(OCc2ccccc2)cc1	NRP1-CendR mod 22
CC[C@]12c3[nH]c4ccc(Cl)cc4c3CCN1C(=O)[C@@H](CC(=O)NCc1ccc(OC)c(OC)c1)C[C@@H]2C(=O)N1CCN(C(=O)c2ccco2)CC1	none (no result: M18AAP inhibitor, Lipid droplet)
O=C(O)/C=C/C(=O)Nc1ccc(-c2ccccc2)cc1	none
CCNCc1nc2cc(OC)c(OC)cc2c(=O)[nH]1	NRP1-CendR mod 28
S=C(NCCOCCOCCNC(=S)Nc1ccccc1)Nc1ccccc1	M18AAP inhibitor 28
